{"source": "paper PMC6061410", "about": "(Clinical Drug Investigation, 2018)", "test_system": "healthy young and healthy elderly subjects", "assay": "Safety and tolerability", "format": "in vivo, human", "procedure,_shortened": "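Adverse events were recorded by system organ class and preferred term in the treated set. This was 84 healthy young or elderly subjects randomised 3:1 to oral drug or placebo over 14 days, across seven ascending dose groups with a safety review before each escalation. Changes were assessed against the last pre-dose baseline measurement.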", "note": "“Also recorded” adds a separate entry of the source."}
{"molecule": "C[C@@H](Oc1ccc(S(C)(=O)=O)cc1C(=O)N1C[C@@H]2C[C@]2(c2cc(C(F)(F)F)on2)C1)C(F)(F)F", "note": "[BI 425809]", "values": [{"measurement": "intensity of treatment-emergent AEs", "setting": "all dose groups", "value": "mild-to-moderate; also recorded: mild or moderate"}, {"measurement": "intensity of eye disorders", "setting": "both age groups", "value": "mild"}, {"measurement": "subjects who reported one or more AEs", "setting": "elderly subjects receiving the active drug", "value": 88.9, "unit": "%"}, {"measurement": "subjects with drug-related AEs", "setting": "elderly subjects who received BI 425809", "value": 77.8, "unit": "%"}, {"measurement": "Back pain", "setting": "elderly, 25 mg QD", "value": "1 (11.1) n (%)"}, {"measurement": "Constipation", "setting": "elderly, 25 mg QD", "value": "0 (–) n (%)"}, {"measurement": "Dizziness", "setting": "elderly, 25 mg QD", "value": "1 (11.1) n (%)"}, {"measurement": "Eye disorders", "setting": "elderly, 25 mg QD", "value": "1 (11.1) n (%)"}, {"measurement": "Folliculitis", "setting": "elderly, 25 mg QD", "value": "2 (22.2) n (%)"}, {"measurement": "Gastrointestinal disorders", "setting": "elderly, 25 mg QD", "value": "6 (66.7) n (%)"}, {"measurement": "General disorders and administration site conditions", "setting": "elderly, 25 mg QD", "value": "2 (22.2) n (%)"}, {"measurement": "Hard faeces", "setting": "elderly, 25 mg QD", "value": "2 (22.2) n (%)"}, {"measurement": "Headache", "setting": "elderly, 25 mg QD", "value": "1 (11.1) n (%)"}, {"measurement": "Infections and infestations", "setting": "elderly, 25 mg QD", "value": "3 (33.3) n (%)"}, {"measurement": "Injury, poisoning and procedural complications", "setting": "elderly, 25 mg QD", "value": "2 (22.2) n (%)"}, {"measurement": "Musculoskeletal and connective tissue disorders", "setting": "elderly, 25 mg QD", "value": "1 (11.1) n (%)"}, {"measurement": "Nasopharyngitis", "setting": "elderly, 25 mg QD", "value": "1 (11.1) n (%)"}, {"measurement": "Nausea", "setting": "elderly, 25 mg QD", "value": "1 (11.1) n (%)"}, {"measurement": "Nervous system disorder", "setting": "elderly, 25 mg QD", "value": "2 (22.2) n (%)"}, {"measurement": "Psychiatric disorders", "setting": "elderly, 25 mg QD", "value": "2 (22.2) n (%)"}, {"measurement": "Subjects with AEs leading to study discontinuation", "setting": "elderly, 25 mg QD", "value": "0 (–) n (%)"}, {"measurement": "Subjects with investigator-defined drug-related AEs", "setting": "elderly, 25 mg QD", "value": "6 (66.7) n (%)"}, {"measurement": "Total with AEs", "setting": "elderly, 25 mg QD", "value": "8 (88.9) n (%)"}, {"measurement": "Venepuncture site haematoma", "setting": "elderly, 25 mg QD", "value": "1 (11.1) n (%)"}, {"measurement": "Vomiting", "setting": "elderly, 25 mg QD", "value": "1 (11.1) n (%)"}, {"measurement": "Back pain", "setting": "elderly, 50 mg QD", "value": "1 (11.1) n (%)"}, {"measurement": "Constipation", "setting": "elderly, 50 mg QD", "value": "4 (44.4) n (%)"}, {"measurement": "Dizziness", "setting": "elderly, 50 mg QD", "value": "2 (22.2) n (%)"}, {"measurement": "Eye disorders", "setting": "elderly, 50 mg QD", "value": "1 (11.1) n (%)"}, {"measurement": "Folliculitis", "setting": "elderly, 50 mg QD", "value": "1 (11.1) n (%)"}, {"measurement": "Gastrointestinal disorders", "setting": "elderly, 50 mg QD", "value": "5 (55.6) n (%)"}, {"measurement": "General disorders and administration site conditions", "setting": "elderly, 50 mg QD", "value": "4 (44.4) n (%)"}, {"measurement": "Hard faeces", "setting": "elderly, 50 mg QD", "value": "0 (–) n (%)"}, {"measurement": "Headache", "setting": "elderly, 50 mg QD", "value": "1 (11.1) n (%)"}, {"measurement": "Infections and infestations", "setting": "elderly, 50 mg QD", "value": "3 (33.3) n (%)"}, {"measurement": "Injury, poisoning and procedural complications", "setting": "elderly, 50 mg QD", "value": "0 (–) n (%)"}, {"measurement": "Musculoskeletal and connective tissue disorders", "setting": "elderly, 50 mg QD", "value": "2 (22.2) n (%)"}, {"measurement": "Nasopharyngitis", "setting": "elderly, 50 mg QD", "value": "1 (11.1) n (%)"}, {"measurement": "Nausea", "setting": "elderly, 50 mg QD", "value": "1 (11.1) n (%)"}, {"measurement": "Nervous system disorder", "setting": "elderly, 50 mg QD", "value": "3 (33.3) n (%)"}, {"measurement": "Psychiatric disorders", "setting": "elderly, 50 mg QD", "value": "2 (22.2) n (%)"}, {"measurement": "Subjects with AEs leading to study discontinuation", "setting": "elderly, 50 mg QD", "value": "1 (11.1) n (%)"}, {"measurement": "Subjects with investigator-defined drug-related AEs", "setting": "elderly, 50 mg QD", "value": "8 (88.9) n (%)"}, {"measurement": "Total with AEs", "setting": "elderly, 50 mg QD", "value": "8 (88.9) n (%)"}, {"measurement": "Venepuncture site haematoma", "setting": "elderly, 50 mg QD", "value": "4 (44.4) n (%)"}, {"measurement": "Vomiting", "setting": "elderly, 50 mg QD", "value": "1 (11.1) n (%)"}, {"measurement": "Back pain", "setting": "elderly, Total BI n = 18", "value": "2 (11.1) n (%)"}, {"measurement": "Constipation", "setting": "elderly, Total BI n = 18", "value": "4 (22.2) n (%)"}, {"measurement": "Dizziness", "setting": "elderly, Total BI n = 18", "value": "3 (16.7) n (%)"}, {"measurement": "Eye disorders", "setting": "elderly, Total BI n = 18", "value": "2 (11.1) n (%)"}, {"measurement": "Folliculitis", "setting": "elderly, Total BI n = 18", "value": "3 (16.7) n (%)"}, {"measurement": "Gastrointestinal disorders", "setting": "elderly, Total BI n = 18", "value": "11 (61.1) n (%)"}, {"measurement": "General disorders and administration site conditions", "setting": "elderly, Total BI n = 18", "value": "6 (33.3) n (%)"}, {"measurement": "Hard faeces", "setting": "elderly, Total BI n = 18", "value": "2 (11.1) n (%)"}, {"measurement": "Headache", "setting": "elderly, Total BI n = 18", "value": "2 (11.1) n (%)"}, {"measurement": "Infections and infestations", "setting": "elderly, Total BI n = 18", "value": "6 (33.3) n (%)"}, {"measurement": "Injury, poisoning and procedural complications", "setting": "elderly, Total BI n = 18", "value": "2 (11.1) n (%)"}, {"measurement": "Musculoskeletal and connective tissue disorders", "setting": "elderly, Total BI n = 18", "value": "3 (16.7) n (%)"}, {"measurement": "Nasopharyngitis", "setting": "elderly, Total BI n = 18", "value": "2 (11.1) n (%)"}, {"measurement": "Nausea", "setting": "elderly, Total BI n = 18", "value": "2 (11.1) n (%)"}, {"measurement": "Nervous system disorder", "setting": "elderly, Total BI n = 18", "value": "5 (27.8) n (%)"}, {"measurement": "Psychiatric disorders", "setting": "elderly, Total BI n = 18", "value": "4 (22.2) n (%)"}, {"measurement": "Subjects with AEs leading to study discontinuation", "setting": "elderly, Total BI n = 18", "value": "1 (5.6) n (%)"}, {"measurement": "Subjects with investigator-defined drug-related AEs", "setting": "elderly, Total BI n = 18", "value": "14 (77.8) n (%)"}, {"measurement": "Total with AEs", "setting": "elderly, Total BI n = 18", "value": "16 (88.9) n (%)"}, {"measurement": "Vomiting", "setting": "elderly, Total BI n = 18", "value": "2 (11.1) n (%)"}, {"measurement": "dose dependency of AEs", "setting": "frequency of subjects with drug-related AE across treatment groups", "value": "no dose dependency was observed; also recorded: not dose dependent"}, {"measurement": "tolerability", "setting": "multiple doses 10–75 mg QD or 75 mg BID (young), 25 or 50 mg QD (elderly)", "value": "generally well tolerated"}, {"measurement": "serious AEs", "setting": "part 1, all dose groups", "value": "no serious adverse events occurred; also recorded: no serious AEs were reported"}, {"measurement": "subjects who experienced one or more AEs", "setting": "young subjects, part 1, active-treatment arm", "value": 66.7, "unit": "%"}, {"measurement": "subjects with drug-related AEs", "setting": "young subjects, part 1, receiving BI 425809", "value": 60.0, "unit": "%"}, {"measurement": "Dizziness", "setting": "young, part 1, 10 mg QD", "value": "1 (11.1) n (%)"}, {"measurement": "Eye disorders", "setting": "young, part 1, 10 mg QD", "value": "0 (–) n (%)"}, {"measurement": "Gastrointestinal disorders", "setting": "young, part 1, 10 mg QD", "value": "0 (–) n (%)"}, {"measurement": "General disorders and administration site conditions", "setting": "young, part 1, 10 mg QD", "value": "0 (–) n (%)"}, {"measurement": "Headache", "setting": "young, part 1, 10 mg QD", "value": "3 (33.3) n (%)"}, {"measurement": "Infections and infestations", "setting": "young, part 1, 10 mg QD", "value": "1 (11.1) n (%)"}, {"measurement": "Insomnia", "setting": "young, part 1, 10 mg QD", "value": "0 (–) n (%)"}, {"measurement": "Musculoskeletal and connective tissue disorders", "setting": "young, part 1, 10 mg QD", "value": "1 (11.1) n (%)"}, {"measurement": "Nasopharyngitis", "setting": "young, part 1, 10 mg QD", "value": "0 (–) n (%)"}, {"measurement": "Nervous system disorder", "setting": "young, part 1, 10 mg QD", "value": "4 (44.4) n (%)"}, {"measurement": "Ocular discomfort", "setting": "young, part 1, 10 mg QD", "value": "0 (–) n (%)"}, {"measurement": "Psychiatric disorders", "setting": "young, part 1, 10 mg QD", "value": "0 (–) n (%)"}, {"measurement": "Subjects with AEs leading to study discontinuation", "setting": "young, part 1, 10 mg QD", "value": "0 (–) n (%)"}, {"measurement": "Subjects with investigator-defined drug-related AEs", "setting": "young, part 1, 10 mg QD", "value": "4 (44.4) n (%)"}, {"measurement": "Total with AEs", "setting": "young, part 1, 10 mg QD", "value": "5 (55.6) n (%)"}, {"measurement": "Vision blurred", "setting": "young, part 1, 10 mg QD", "value": "0 (–) n (%)"}, {"measurement": "Dizziness", "setting": "young, part 1, 25 mg QD", "value": "0 (–) n (%)"}, {"measurement": "Eye disorders", "setting": "young, part 1, 25 mg QD", "value": "2 (22.2) n (%)"}]}
